Tests used:
Enterococcus faecalis = test: Antibacterial activity against vancomycin-resistant Enterococcus faecalis NCTC 12201 after 20 hrs by broth microdilution method; format: functional; conditions: NCTC 12201, 20 h
Procedure, shortened: (§1)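 Broth microdilution in Tryptic Soy Broth; growth read as OD600 after 20 h. MIC taken as the lowest drug concentration giving OD600 below 0.1. Run in triplicate.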

Staphylococcus aureus = test: Antibacterial activity against methicillin-resistant Staphylococcus aureus EMRSA-15 after 20 hrs by broth microdilution method; format: functional; conditions: EMRSA-15, 20 h; procedure, shortened: as §1

Cc1nc2ccc(C(=O)Nc3cccc(-c4ccc(-n5c(C)nc6cc(C(=O)NCCCN7CCOCC7)ccc65)nc4)c3)cc2[nH]1
MIC (Enterococcus faecalis): > 128 µg/mL | MIC (Staphylococcus aureus): > 128 µg/mL

COC(=O)c1ccc2c(c1)nc(C)n2-c1ccc(-c2cccc(NC(=O)c3ccc4nc(C)[nH]c4c3)c2)cn1
MIC (Enterococcus faecalis): > 32 µg/mL | MIC (Staphylococcus aureus): > 32 µg/mL

Cc1nc2cc(C(=O)NCCCN(C)C)ccc2n1-c1ccc(-c2cccc(NC(=O)c3ccccc3)c2)cn1
MIC (Enterococcus faecalis): > 128 µg/mL | MIC (Staphylococcus aureus): > 128 µg/mL

Cc1nc2ccc(C(=O)Nc3cccc(-c4ccc(-n5c(C)nc6cc(C(=O)NCCCN7CCCC7)ccc65)nc4)c3)cc2[nH]1
MIC (Enterococcus faecalis): > 128 µg/mL | MIC (Staphylococcus aureus): > 128 µg/mL
